Laboratory results reported in ChEMBL document CHEMBL4052717, “Novel 3H-[1,2,3]triazolo[4,5-c]pyridine derivatives as GPR119 agonists: Synthesis and structure-activity/solubility relationships” (Bioorg Med Chem, 2017).
Converted amounts (≈) assume the structure as drawn.

Experiments:
[1] = Thermodynamic solubility of the compound in pH 6.8 phosphate buffer after 24 hrs by HPLC analysis; format: physicochemical; conditions: read-out: Therm_solubility
In short: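 Excess solid in pH 6.8 phosphate buffer was shaken 24 h at 25 °C and centrifuged (3000 and 11000 rpm, 10 min). Supernatant was diluted in 50% aqueous acetonitrile and quantified by reversed-phase HPLC (0.1% phosphoric acid/acetonitrile, 40 °C column, UV 210 nm).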

[2] = Drug metabolism in human liver microsomes assessed per mg protein after 15 mins; format: ADME, microsome; conditions: read-out: Drug metabolism
In short: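 Compound was incubated 15 min with human liver microsomes at 1 mg protein/mL; the value is reported as percent metabolized.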

[3] = biological target: T1, Glucose-dependent insulinotropic receptor (Homo sapiens, UniProt Q8TDV5); test: Agonist activity at human GPR119 expressed in Flp-In-T-Rex-HEK293 cells assessed as stimulation of cAMP level measured after 30 mins by HTRF assay; format: functional, cell-based
T1 sequence (Q8TDV5 whole entry): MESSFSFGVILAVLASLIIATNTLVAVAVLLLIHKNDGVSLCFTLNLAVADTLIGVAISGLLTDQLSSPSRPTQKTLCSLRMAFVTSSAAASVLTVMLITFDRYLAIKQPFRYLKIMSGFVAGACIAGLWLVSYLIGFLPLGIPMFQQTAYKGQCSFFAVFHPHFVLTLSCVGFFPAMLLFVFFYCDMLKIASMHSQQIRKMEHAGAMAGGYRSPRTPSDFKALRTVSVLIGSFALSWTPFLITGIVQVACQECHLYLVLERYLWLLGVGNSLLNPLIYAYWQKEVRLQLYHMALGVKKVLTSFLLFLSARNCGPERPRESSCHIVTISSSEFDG
In short: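 Flp-In-T-Rex-HEK293 cells overexpressing human GPR119 were induced with tetracycline for 24 h, then seeded at 5000 cells/well in DMEM with 1 mM IBMX and 0.01% BSA. Cells were exposed to compound for 30 min at 37 °C, and cAMP was read by HTRF (HiRange kit). Basal cAMP was subtracted, and EC50 is the concentration giving 50% of maximal response on dose-response curves.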

[4] = Permeability of the compound at pH 6.2 by PAMPA; format: physicochemical; conditions: read-out: permeability
[5] = Clearance in Sprague-Dawley rat at 3 mg/kg, iv administered as single dose by LC-MS/MS analysis; format: ADME, organism-based; conditions: in vivo
In short: (§1)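 Fasted male Sprague-Dawley rats received a single dose, either 3 mg/kg iv in 20% 2-hydroxypropyl-β-cyclodextrin or 10 mg/kg orally in 0.5% methylcellulose with 0.1% Tween80. Tail-vein blood was taken at each time point and spun to plasma. Analyte was quantified by LC-MS/MS, and parameters were derived by non-compartmental analysis.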

[6] = AUC (0 to infinity) in Sprague-Dawley rat at 10 mg/kg, po administered as single dose by LC-MS/MS analysis; format: ADME, organism-based; parameters: dose 10 mg/kg, route oral, time infinity; conditions: in vivo; in short: as §1
[7] = Volume of distribution at steady state in Sprague-Dawley rat at 3 mg/kg, iv administered as single dose by LC-MS/MS analysis; format: ADME, organism-based; conditions: in vivo, read-out: Vdss; in short: as §1
[8] = Oral bioavailability in Sprague-Dawley rat at 10 mg/kg administered as single dose by LC-MS/MS analysis; format: ADME, organism-based; conditions: in vivo; in short: as §1
[9] = Half life in Sprague-Dawley rat at 3 mg/kg, iv administered as single dose by LC-MS/MS analysis; format: ADME, organism-based; conditions: in vivo; in short: as §1

CC(C)(OC(=O)N1CCC(n2ncc3cc(-c4ccc(S(C)(=O)=O)cc4)ncc32)CC1)C(F)F
solubility thermodynamic at 24 h [1]: 0.28 µM (≈ 0.138 µg/mL)

CC(C)OC(=O)N1CCC(n2ncc3cc(-c4ccc(S(C)(=O)=O)cc4)ncc32)CC1
solubility thermodynamic at 24 h [1]: 1.51 µM (≈ 0.668 µg/mL)

CC(C)COC(=O)N1CCC(n2ncc3cc(-c4ccc(S(C)(=O)=O)cc4)ncc32)CC1
solubility thermodynamic at 24 h [1]: 1.18 µM (≈ 0.539 µg/mL)

CCNC(=O)c1cc(F)c(-c2cc3cnn(C4CCN(C(=O)OC(C)C)CC4)c3cn2)cc1F
solubility thermodynamic at 24 h [1]: 2.84 µM (≈ 1.34 µg/mL)
metabolised at 0.25 h [2]: 12.4%

CCc1cnc(N2CCC(n3ncc4cc(-c5ccc(S(C)(=O)=O)cc5)ncc43)CC2)nc1
solubility thermodynamic at 24 h [1]: 0.26 µM (≈ 0.12 µg/mL)

CCc1cnc(N2CCC(n3nnc4cc(-c5ccc(S(C)(=O)=O)cc5)ncc43)CC2)nc1
solubility thermodynamic at 24 h [1]: 0.28 µM (≈ 0.13 µg/mL)
EC50 [3]: 21 nM

CCNC(=O)c1c(C)cc(-c2cc3nnn(C4CCN(c5ncc(CC)cn5)CC4)c3cn2)cc1C
solubility thermodynamic at 24 h [1]: 5.01 µM (≈ 2.43 µg/mL)
EC50 [3]: 27 nM

CCNC(=O)c1ccc(-c2cc3nnn(C4CCN(c5ncc(CC)cn5)CC4)c3cn2)cc1Cl
solubility thermodynamic at 24 h [1]: < 0.16 µM
EC50 [3]: 18 nM

CCNC(=O)c1ccc(-c2cc3nnn(C4CCN(c5ncc(CC)cn5)CC4)c3cn2)c(F)c1F
EC50 [3]: 10 nM

CC(C)OC(=O)N1CCC(n2nnc3cc(-c4cc(F)c(C(=O)N5CCC5)cc4F)ncc32)CC1
solubility thermodynamic at 24 h [1]: 2.7 µM (≈ 1.31 µg/mL)
EC50 [3]: 61 nM
metabolised at 0.25 h [2]: 5.4%

CCc1cnc(N2CCC(n3nnc4cc(-c5ccc(S(C)(=O)=O)c(F)c5)ncc43)CC2)nc1
solubility thermodynamic at 24 h [1]: < 0.15 µM
EC50 [3]: 9 nM

CCNC(=O)c1ccc(-c2cc3nnn(C4CCN(c5ncc(CC)cn5)CC4)c3cn2)c(C(F)(F)F)c1
solubility thermodynamic at 24 h [1]: 1.2 µM (≈ 0.629 µg/mL)
EC50 [3]: 60 nM

CCNC(=O)c1ccc(-c2cc3nnn(C4CCN(c5ncc(CC)cn5)CC4)c3cn2)cc1C(F)(F)F
solubility thermodynamic at 24 h [1]: 0.51 µM (≈ 0.268 µg/mL)
EC50 [3]: 39 nM

CCNC(=O)c1cc(F)c(-c2cc3nnn(C4CCN(C(=O)OC(C)C)CC4)c3cn2)cc1F
solubility thermodynamic at 24 h [1]: 5.5 µM (≈ 2.6 µg/mL)
EC50 [3]: 37 nM
metabolised at 0.25 h [2]: 11%

CCNC(=O)c1cc(F)c(-c2cc3nnn(C4CCN(c5ncc(CC)cn5)CC4)c3cn2)cc1F
solubility thermodynamic at 24 h [1]: 0.24 µM (≈ 0.118 µg/mL)
EC50 [3]: 2 nM

CCc1cnc(N2CCC(n3ncc4cc(-c5ccc(S(C)(=O)=O)cc5)c(C)cc43)CC2)nc1
EC50 [3]: 70 nM

CCc1cnc(N2CCC(n3ncc4cc(-c5ccc(S(C)(=O)=O)cc5)ccc43)CC2)nc1
solubility thermodynamic at 24 h [1]: < 0.11 µM
EC50 [3]: 14 nM

CCNC(=O)c1ccc(-c2cc3nnn(C4CCN(c5ncc(CC)cn5)CC4)c3cn2)c(C)c1
solubility thermodynamic at 24 h [1]: < 0.09 µM
EC50 [3]: 19 nM

CCc1cnc(N2CCC(n3nnc4cc(-c5ccc(S(C)(=O)=O)cc5)ccc43)CC2)nc1
solubility thermodynamic at 24 h [1]: < 0.13 µM
EC50 [3]: 31 nM

CC(C)OC(=O)N1CCC(n2nnc3cc(-c4cc(F)c(C(=O)N5CCCC5)cc4F)ncc32)CC1
solubility thermodynamic at 24 h [1]: 15.9 µM (≈ 7.93 µg/mL)
Papp [4]: 97 ×10⁻⁶ cm/s
EC50 [3]: 65 nM
clearance [5]: 27.2 mL/min/kg
AUC(0-inf) [6]: 1030 ng·h/mL
Vd [7]: 0.557 L/kg
metabolised at 0.25 h [2]: 9.3%
bioavailability [8]: 16.7%
half-life [9]: 14.5 min

CCc1cnc(N2CCC(n3nnc4cc(-c5ccc(S(C)(=O)=O)cc5F)ncc43)CC2)nc1
solubility thermodynamic at 24 h [1]: < 0.12 µM
EC50 [3]: 7 nM

CC(C)NC(=O)c1cc(F)c(-c2cc3nnn(C4CCN(C(=O)OC(C)C)CC4)c3cn2)cc1F
solubility thermodynamic at 24 h [1]: 0.84 µM (≈ 0.409 µg/mL)
EC50 [3]: 33 nM

CCNC(=O)c1ccc(-c2cc3nnn(C4CCN(c5ncc(CC)cn5)CC4)c3cn2)c(Cl)c1
solubility thermodynamic at 24 h [1]: 0.24 µM (≈ 0.118 µg/mL)
EC50 [3]: 13 nM

CCNC(=O)c1ccc(-c2cc3nnn(C4CCN(c5ncc(CC)cn5)CC4)c3cn2)cc1C
solubility thermodynamic at 24 h [1]: 1.79 µM (≈ 0.842 µg/mL)
EC50 [3]: 18 nM

CCNC(=O)c1cc(C)c(-c2cc3nnn(C4CCN(c5ncc(CC)cn5)CC4)c3cn2)c(C)c1
solubility thermodynamic at 24 h [1]: 1.86 µM (≈ 0.901 µg/mL)
EC50 [3]: 83 nM

CCNC(=O)c1ccc(-c2cc3nnn(C4CCN(c5ncc(CC)cn5)CC4)c3cn2)c(F)c1
EC50 [3]: 15 nM

CCc1cnc(N2CCC(n3ncc4c(C)c(-c5ccc(S(C)(=O)=O)cc5)ccc43)CC2)nc1
EC50 [3]: 3420 nM
